Wee1 stabilizer – blocks degradation of human Wee1 kinase; hit rate 1.2% among 220,000; reporter increase, % at 5 µM; P30291; HeLa Luc-Wee1K328M stability, luciferase luminescence; 100% = proteasome inhibitor MG132 effect;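 active means activation above the mean of all tested compounds plus 3 SD, set per screening run, cut at about 8.8% in these data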;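 further: cells exposed to compound for 20 h before luminescence read; 0% = DMSO alone and 100% = MG132 at 30 µM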
Mdm2 ligase inh – inhibitors of human Mdm2 E3 ubiquitin ligase; cell-based MDM2 ubiquitination luciferase reporter, 2 h; 0 = plate control, 100 = twice control, blank-subtracted; signal enhancement, % at 5 µM; hit rate 0.11% among 210,000; AID 1230;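 active means signal enhancement of 30% or more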;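 further: luminescence tracks abundance of the self-degrading MDM2-luciferase fusion protein; higher signal means inhibition of MDM2 E3 ligase activity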
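system = mammalian cells stably expressing self-ubiquitinating, self-degrading MDM2 E3–luciferase fusion | quantity = 2000 cells per well seeded | incubation = 4 h cell settling then 2 h compound exposure, 37 °C | signal = SteadyLite luminescence, 15 min reagent step | benchmarks = plate control and blank wells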
p97 inhibitor – human p97 ATPase inhibition; recombinant p97 ATPase, Kinase-Glo ATP luminescence, 3 h; inhibition, % at 8 µM; hit rate 0.42% among 220,000; AID 1481; in the data active means inhibition above about 15%;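 further: 0% = DMSO vehicle and 100% = wells lacking enzyme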
Target sequence (P55072 whole entry, looked up): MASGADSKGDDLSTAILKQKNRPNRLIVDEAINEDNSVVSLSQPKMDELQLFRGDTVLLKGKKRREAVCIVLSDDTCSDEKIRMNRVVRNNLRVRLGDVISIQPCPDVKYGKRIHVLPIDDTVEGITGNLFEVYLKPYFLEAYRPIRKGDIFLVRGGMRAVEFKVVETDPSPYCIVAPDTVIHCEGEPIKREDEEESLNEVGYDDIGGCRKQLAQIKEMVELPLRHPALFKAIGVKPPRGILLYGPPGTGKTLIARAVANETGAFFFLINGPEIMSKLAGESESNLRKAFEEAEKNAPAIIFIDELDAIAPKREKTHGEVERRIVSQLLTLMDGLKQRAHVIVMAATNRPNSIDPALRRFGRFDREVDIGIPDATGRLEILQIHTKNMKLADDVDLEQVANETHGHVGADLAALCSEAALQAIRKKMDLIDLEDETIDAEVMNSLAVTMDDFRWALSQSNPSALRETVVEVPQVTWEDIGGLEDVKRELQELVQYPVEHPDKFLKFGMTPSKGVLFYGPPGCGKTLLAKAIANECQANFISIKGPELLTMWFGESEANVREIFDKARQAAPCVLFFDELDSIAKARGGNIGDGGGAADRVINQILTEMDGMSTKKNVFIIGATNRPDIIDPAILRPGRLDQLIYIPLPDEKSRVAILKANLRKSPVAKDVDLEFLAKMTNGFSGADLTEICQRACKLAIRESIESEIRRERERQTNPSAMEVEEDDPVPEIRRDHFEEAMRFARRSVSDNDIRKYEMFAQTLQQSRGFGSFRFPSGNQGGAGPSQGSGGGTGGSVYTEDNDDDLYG
STAT1 act – STAT1 signaling activation; NIH 3T3 STAT1-luciferase reporter, IFN-gamma, luminescence; 100% = IFN-gamma alone, no compound; activation (% of control), % at 5.5 µM; hit rate 2.6% among 200,000;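 active means activation above the screen-wide mean activation plus 3 SD, cut at about 130% in these data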;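 further: raw ratio to IFN-gamma control signal so 100% means no change and 0% no light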
NF-kB neuron act – NF-kB expression increase, human neuronal cells; AID 1239; hit rate 1.6% among 190,000; fold change at 12.5 µM; NF-kB reporter expression; hits give high values; in the data active means fold change above about 3.3
APP 5'UTR act – activates APP 5'UTR luciferase reporter | hit rate 1% among 190,000 | AID 1276 | activation, % at 2 µM | SH-SY5Y APP 5'UTR luciferase reporter, luminescence; zero percent = DMSO vehicle wells;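 active means activation above a set limit, based on mean plus 3 SD of controls, cut at about 140% in these data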
STAT1 act conf – confirmation of STAT1 signaling activators; NIH 3T3 STAT1-luciferase reporter, IFN-gamma potentiation, luminescence; 100% = IFN-gamma EC80 alone, no compound; activation (% of control), % at 5.7 µM; hit rate 97% among 1,200; shares compounds with STAT1 act; AID 1262;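 active means activation above a set limit carried over from the earlier primary STAT1 screen, cut at about 140% in these data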;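 further: simple ratio to median IFN-gamma plus DMSO wells so 0% means no light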
NFkB act STAT1ct – activates NF-kappaB, counter-screen to STAT1 activators. shares compounds with STAT1 act. HEK293T NF-kB luciferase reporter, TNF-alpha stimulated, luminescence; 100% = TNF-alpha with vehicle only. activation (% of control), % at 5.7 µM. hit rate 43% among 1,200. AID 1306;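 active means activation above the mean of solvent-only control wells plus 3 SD, set per campaign, cut at about 130% in these data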;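 further: TNF-alpha given at a submaximal dose yielding about 80% of full reporter signal; values are well signal over median control so 100% means no change and 0% no light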
STAT3 act 2 – activates human STAT3, counter-screen to STAT1 activators. hit rate 46% among 1,200. shares compounds with STAT1 act. U3A cells STAT3-luciferase reporter, IL-6, luminescence; cells lack STAT1; 100 = IL-6 alone, no compound effect. activation (% of control), % at 5.7 µM;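 active means activation above the solvent-only control well mean plus 3 SD, set per plate batch, cut at about 110% in these data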;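 further: 0% = no luminescence and 100% = median IL-6 plus DMSO wells; higher means more STAT3 reporter activation so hits are non-selective activators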
* hit, by the source's call; · = no result given. In the library only some 4.6% were active in any assay of this set; here they are far more common.

SMILES	Wee1 stabilizer	Mdm2 ligase inh	p97 inhibitor	STAT1 act	NF-kB neuron act	APP 5'UTR act	STAT1 act conf	NFkB act STAT1ct	STAT3 act 2
COc1ccc([N+](=O)[O-])cc1NC(=O)C(C)OC(=O)c1cccnc1 (centres undefined)	4	-17	-5	104	0.76	-1	·	·	·
COc1cccc(N(C(=O)c2nc3nccc(C)n3n2)c2nc3ccccc3s2)c1	-2	-3	5	173*	6*	190*	230*	177*	114*
CSc1nc2ccc(NC(=O)c3ccc(Cl)s3)cc2s1	1	-3	0	186*	1.5	138*	181*	140*	104
CC(=O)c1c(O)c2ccccc2n(C)c1=O	-2	-8	-3	98	1.3	12	·	·	·
COc1ccc(N/C=C/C(=O)c2ccc3c(c2)OCO3)cc1OC	3	-2	7	161*	1.8	13	178*	136*	105
Cn1c(=O)c2c(nc(N/N=C/c3ccc(OC(=O)c4ccco4)cc3)n2Cc2ccccc2)n(C)c1=O	-2	-2	5	102	0.43	17	·	·	·
Nc1cccc(C(=O)OCC(=O)c2ccccc2)c1	-2	1	1	181*	1.2	114	181*	121	117*
CCc1ccc(NC(=O)c2cnn(-c3ccccc3)c2C)cc1	1	-16	-3	185*	5.9*	155*	252*	114	87
c1ccc(N2CCN(c3nc4cc5c(cc4s3)OCCO5)CC2)cc1	7	-23	7	158*	2.1	49	190*	125	85
COC(=O)c1sc(NC(=O)c2cc3c(s2)CCCC3)nc1C	2	0	2	155*	5.7*	89	202*	127	111*
CC12CCC(C(=O)N(CC3CO3)C1=O)C2(C)C (centres undefined)	-1	8	6	103	1.1	33	·	·	·
Brc1ccc(-c2nnc(-c3ccccc3Br)o2)cc1	-2	11	1	164*	0.93	169*	216*	138*	102
O=C(c1ccc(-c2cccc(Cl)c2Cl)o1)N1CCOCC1	6	-25	-1	162*	4.5*	108	201*	143*	115*
CCSc1nc(CC)c2c(c1C#N)CCCC2	0	-2	3	103	1.3	2	·	·	·
Cn1c(C(=O)Nc2ccc3c(c2)OCO3)cc2sccc21	4	-23	9	193*	8.9*	153*	210*	147*	142*
CC(=O)c1cc(C(=O)N2CCCC(CCC(=O)N(C)CCc3ccccn3)C2)cs1 (centres undefined)	0	-15	2	102	1.1	-1	·	·	·
Cc1cccc(-c2noc(CCc3ccccc3)n2)c1	-1	-13	3	112	2.3	45	·	·	·
CC(=O)Nc1cn(-c2ccccc2)nc1-c1ccccc1	-4	-7	0	97	1.8	7	·	·	·
CC(C)(C)C(=O)Nc1ccc(C(=O)OC2CCCCC2)cc1	1	-32	2	162*	3.6*	133	219*	145*	133*
O=C(Nc1ccc2oc(-c3ccc(Cl)c(Cl)c3)nc2c1)c1ncn[nH]1	8	0	-1	114	1.1	25	·	·	·
COc1ccc(-c2ccc3ccccc3n2)cc1OC	7	-4	0	170*	3.3*	143*	195*	136*	111*
COCCn1c(C)cc(C(=O)CSc2nc3ccccc3c(=O)n2Cc2ccco2)c1C	1	18	3	152*	0.85	181*	236*	149*	127*
COc1ccccc1Nc1nc(-c2cccs2)cs1	-1	-13	6	171*	5.7*	28	203*	143*	165*
COc1ccc(C(=O)/C=C/c2ccc(F)cc2)c(OC(=O)c2ccc([N+](=O)[O-])cc2)c1	1	-6	-1	104	1.6	8	·	·	·
CCNC(=S)NNC(=O)CC(C)C	3	4	5	99	1.1	-5	·	·	·
SMILES	Wee1 stabilizer	Mdm2 ligase inh	p97 inhibitor	STAT1 act	NF-kB neuron act	APP 5'UTR act	STAT1 act conf	NFkB act STAT1ct	STAT3 act 2
Cc1ccccc1C(=O)O/N=C1\CCS(=O)(=O)c2sccc21	1	-38	4	220*	5.8*	0	225*	146*	111*
COc1ccccc1NC(=O)N1C2CCCC1CC(NC(=O)c1ccccc1)C2 (centres undefined)	0	-5	2	96	1.1	13	·	·	·
CN(C)c1nc(N)nc(CSc2nc3cc(Cl)ccc3o2)n1	5	-10	-1	152*	2	11	142*	122	90
O=C(Nc1ccccn1)c1ccc2c(c1)OCO2	2	-11	-16	125	2.7	99	·	·	·
O=C(O)COc1ccccc1/C=N/NC(=O)c1cc2ccccc2cc1O	0	-15	8	·	·	·	·	·	·
CCCCn1nc(C(=O)Oc2ccc3c(C)cc(=O)oc3c2)c2ccccc2c1=O	1	0	3	104	0.79	9	·	·	·
Cc1cccnc1NC(=O)Nc1cccc(C(F)(F)F)c1	2	-20	5	98	1	-1	·	·	·
COc1ccc(-c2cc(C(=O)N3CCN(c4ccccc4)CC3)c3ccccc3n2)cc1	5	-13	2	105	1.1	-75	·	·	·
O=C(COC(=O)C1Cc2ccccc2CN1C(=O)c1ccccc1)Nc1ccc(SC(F)F)cc1 (centres undefined)	-2	-8	2	111	1.1	0	·	·	·
O=C(CC1CCCCC1)Nc1nc2ccccc2s1	-2	-20	-1	155*	3	133	184*	134*	120*
CCOC(=O)C1=C(C)NC(C)=C(C(=O)OCC)C1C(=O)OCC(=O)N(C)C1CCS(=O)(=O)C1 (centres undefined)	-3	-3	2	102	1.1	8	·	·	·
Cc1ccc2c(c1)N=C(c1ccc(F)cc1)CO2	3	-10	3	164*	2.8	86	195*	144*	111*
COc1ccc(CNC(=O)c2ccc(C(C)C)cc2)cc1	2	-6	-4	151*	3.7*	132	177*	144*	128*
Fc1ccc(Nc2nc(N/N=C/c3ccco3)nc(N3CCCCC3)n2)cc1	-4	-15	8	103	0.47	13	·	·	·
C=CCOC(=O)/C(=C/c1cccc2ccccc12)NC(=O)c1ccccc1	3	-3	4	124	1.1	29	·	·	·
Cn1nnc2cc(C(=O)Nc3ccc4ccccc4c3)ccc21	8	-14	3	154*	4.3*	130	242*	138*	98
O=C(Nc1cc(C(F)(F)F)cc(C(F)(F)F)c1)Nc1cnn(-c2ccc([N+](=O)[O-])cc2)c1C(F)(F)F	0	-10	-10	·	·	·	·	·	·
Cc1ccc(-n2c(=O)c3sccc3n(Cc3cc(=O)n4cc(Cl)ccc4n3)c2=O)cc1F	5	5	3	95	0.97	-8	·	·	·

Source: PubChem
